Results collected from several papers.
Each line is one published result; the experiments were not run side by side.
Si: Sucrase-isomaltase, intestinal (Si, Rattus norvegicus, UniProt P23739)
NR3C1: Glucocorticoid receptor (NR3C1, Homo sapiens, UniProt P04150)
TYR: Tyrosinase (TYR, Homo sapiens, UniProt P14679)
ESR1: Estrogen receptor (ESR1, Homo sapiens, UniProt P03372)
PIK3C3: Phosphatidylinositol 3-kinase catalytic subunit type 3 (PIK3C3, Homo sapiens, UniProt Q8NEB9)

O=c1c(O[C@@H]2O[C@@H](CO)[C@H](O)[C@H]2O)c(-c2ccc(O)c(O)c2)oc2cc(O)cc(O)c12
inhibition (Si; enzyme activity; inhibitor; 25 µg/mL): 28.6%

CCN(CC)c1ccc(C2=NNC(=O)CC2C)cc1[N+](=O)[O-] (stereo not shown)
inhibition (cGMP-inhibited 3',5'-cyclic phosphodiesterase 3A (PDE3A, Homo sapiens, UniProt Q14432); enzyme activity; inhibitor; 0.1 µM): 95%

Oc1cccc(Nc2nc(-c3ccc(F)cc3F)cs2)c1
inhibition (NR3C1; cell-free assay; 10 µM): 21.6%

Cc1ccc(Nc2nccc(N(C)c3ccc4c(C)n(C)nc4c3)n2)cc1S(N)(=O)=O
inhibition (Mitogen-activated protein kinase 14 (MAPK14, Homo sapiens, UniProt Q16539); enzyme activity; inhibitor; 10 µM): 62%

Cc1ccc(C(C)C)cc1NC(=O)COC(=O)c1ccc(O)c(O)c1
inhibition (TYR; enzyme activity; inhibitor; 50 µg/mL): 56.9%

COc1cc(NC(C)=O)c(Cl)cc1C(=O)Nc1nccs1
inhibition (NR3C1; cell-free assay; 10 µM): 11%

O=C(Nc1ccc(S(=O)(=O)N2CCC(Cl)CC2)cc1)c1ccc([N+](=O)[O-])o1
inhibition (ESR1; ligand displacement; radioligand; 10 µM): 0%

O=c1c(O[C@@H]2O[C@H](CO)[C@@H](O)[C@H](O)[C@H]2O)c(-c2ccc(O)c(O)c2)oc2cc(O)cc(O)c12
inhibition (Si; enzyme activity; inhibitor; 200 µg/mL): 61.4%

Cc1ccc(C(C)C)cc1NC(=O)COC(=O)c1cccc(O)c1
inhibition (TYR; enzyme activity; inhibitor; 50 µg/mL): 61.2%

CCN(Cc1ccccc1C(F)(F)F)C(=O)C1CCN(S(=O)(=O)c2ccc3[nH]ncc3c2)CC1
inhibition (ESR1; ligand displacement; radioligand; 10 µM): 8%

Cc1ccc(C(C)C)cc1NC(=O)COC(=O)c1cc(O)cc(O)c1
inhibition (TYR; enzyme activity; inhibitor; 50 µg/mL): 54.6%

CNc1cc(Oc2cc(C(=O)Nc3cc(N4CCN(C)CC4)cc(C(F)(F)F)c3)ccc2C)ncn1
inhibition (PAN2-PAN3 deadenylation complex subunit PAN3 (Homo sapiens, UniProt Q58A45); target engagement in cells; inhibitor; chemoproteomics; Huh-7; 1 µM): -39.3%

O=C(c1ccc(F)cc1)N(Cc1ccccc1)C1CCCCC1
inhibition (NR3C1; cell-free assay; 10 µM): 9%

CC(C)CCn1c(SCC(=O)Nc2ccccc2C(F)(F)F)nc2nccnc2c1=O
inhibition (PIK3C3; enzyme activity; inhibitor; 10 µM): < 20%

O=C1N=C(N2CCCCN2)S/C1=C\c1ccc(F)cc1O
inhibition (Nociceptin receptor (OPRL1, Homo sapiens, UniProt P41146); ligand displacement; radioligand; 10 µM): < 10%

O=C(CSc1nc2nccnc2c(=O)n1CCc1ccccc1)Nc1ccccc1
inhibition (PIK3C3; enzyme activity; inhibitor; 10 µM): < 20%

Cc1ccc(C(C)C)cc1NC(=O)COC(=O)/C=C/c1ccccc1O
inhibition (TYR; enzyme activity; inhibitor; 50 µg/mL): 53.7%

CN1CC(Oc2cnc(C#N)cc2-c2ccn3nc(NC(=O)C4CC4)cc3c2)C1
inhibition (Eukaryotic translation initiation factor 2-alpha kinase 1 (EIF2AK1, Homo sapiens, UniProt Q9BQI3); enzyme activity; inhibitor; 1 µM): -8%

CN(C)C1CCN(CC#Cc2nn(C3CCCC3)c3nc(NCc4ccccc4)ncc23)C1 (stereo not shown)
inhibition (Leucine-rich repeat serine/threonine-protein kinase 2 (LRRK2, Homo sapiens, UniProt Q5S007); enzyme activity; inhibitor; FRET; 1 µM): 0%

CCCNc1nc2ccccc2n1Cc1ccc(Cl)cc1
inhibition (Alpha-2C adrenergic receptor (ADRA2C, Homo sapiens, UniProt P18825); ligand displacement; 10 µM): 84.8%

CNC(=O)c1cc(Oc2ccc(NC(=O)Nc3ccc(Cl)c(C(F)(F)F)c3)cc2)ccn1
inhibition (Abl2 (Mus musculus, UniProt Q4JIM5); enzyme activity; inhibitor; 10 µM): 61%

COc1cc(Cl)c(C(=O)N[C@@H](CN[C@H]2CC[C@@H](N)CC2)Cc2ccc(C#N)cc2)cc1-c1ccc(CN[C@H](C)c2ccc(C)cc2)o1
inhibition (P2Y purinoceptor 2 (P2RY2, Homo sapiens, UniProt P41231); calcium signal; antagonist; 10 µM): -25%

COc1cc(-c2cc(-c3ccc(N4CCNCC4)cc3)cnc2C)cc(OC)c1OC
inhibition (cAMP-dependent protein kinase catalytic subunit beta (PRKACB, Homo sapiens, UniProt P22694); enzyme activity; inhibitor; 0.1 µM): 2%

O=C1OC[C@H]2OC(=O)c3cc(O)c(O)c(O)c3-c3c(O)c(O)c(O)c4c3C(=O)O[C@H]([C@H]3OC(=O)c5c-4c(O)c(O)c(O)c5[C@H]3O)[C@@H]2OC(=O)c2cc(O)c(O)c(O)c2-c2c1cc(O)c(O)c2O
inhibition (Si; enzyme activity; inhibitor; 50 µg/mL): 28.4%

O=C(c1ccc(Cl)cc1)N(Cc1ccccc1)C1CCCCC1
inhibition (5-hydroxytryptamine receptor 1A (HTR1A, Homo sapiens, UniProt P08908); ligand displacement; radioligand; 10 µM): -12.4%
